# Screening data as filed in PubChem.
# Runt-CBFb FRET – blocks binding of human RUNX1 Runt domain to CBFb; Cerulean-Runt/Venus-CBFb FRET ratio 530/480, 1 h; 0.46% of 220,000 active; inhibition, % at 20 µM; Q01196+Q13951;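 active = inhibition over about 50% at 20 µM in the single-dose screen, limit read from the data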;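 note: 0% = DMSO wells and 100% = excess unlabeled CBFb competitor control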
#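 Assay system: Cerulean-Runt domain / Medium: Tris 50 mM pH 7.5, KCl, K2SO4, 0.01% BSA / Timing: protein complex preformed 1 h, compound exposure 1 h, room temperature, dark / Measured by: FRET, excitation 422 nm, emission at 530 and 480 nm / Evaluation: loss of energy transfer signal / Control set: 5 µM unlabeled CBFb as full-inhibition high control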
# Runt-SMMHC FRET – blocks binding of human RUNX1 Runt domain to CBFb-SMMHC. Q01196+Q13951. Cerulean-Runt/Venus-CBFb-SMMHC FRET ratio 530/480, 1 h. inhibition, % at 20 µM. 0.74% of 220,000 active. AID 1434;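 active = mean inhibition across duplicate retests at 20 µM reaching about 50%, limit read from the data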;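 note: 0% = DMSO wells and 100% = wells with excess untagged CBFb-SMMHC; inhibitors lower the FRET ratio by blocking Runt binding to CBFb-SMMHC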
# Wee1 stabilizer – human Wee1 degradation inhibition, primary screen; P30291; reporter increase, % at 5 µM; 1.2% of 220,000 active; HeLa Luc-Wee1K328M stability, luciferase luminescence; 100% = proteasome inhibitor MG132 effect; AID 1321;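 active = activation above the mean of all tested compounds plus 3 SD, set per screening run, cut at about 8.8% in these data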;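 note: cells exposed to compound for 20 h before luminescence read; 0% = DMSO alone and 100% = MG132 at 30 µM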
# Target sequence (P30291 whole entry K328M): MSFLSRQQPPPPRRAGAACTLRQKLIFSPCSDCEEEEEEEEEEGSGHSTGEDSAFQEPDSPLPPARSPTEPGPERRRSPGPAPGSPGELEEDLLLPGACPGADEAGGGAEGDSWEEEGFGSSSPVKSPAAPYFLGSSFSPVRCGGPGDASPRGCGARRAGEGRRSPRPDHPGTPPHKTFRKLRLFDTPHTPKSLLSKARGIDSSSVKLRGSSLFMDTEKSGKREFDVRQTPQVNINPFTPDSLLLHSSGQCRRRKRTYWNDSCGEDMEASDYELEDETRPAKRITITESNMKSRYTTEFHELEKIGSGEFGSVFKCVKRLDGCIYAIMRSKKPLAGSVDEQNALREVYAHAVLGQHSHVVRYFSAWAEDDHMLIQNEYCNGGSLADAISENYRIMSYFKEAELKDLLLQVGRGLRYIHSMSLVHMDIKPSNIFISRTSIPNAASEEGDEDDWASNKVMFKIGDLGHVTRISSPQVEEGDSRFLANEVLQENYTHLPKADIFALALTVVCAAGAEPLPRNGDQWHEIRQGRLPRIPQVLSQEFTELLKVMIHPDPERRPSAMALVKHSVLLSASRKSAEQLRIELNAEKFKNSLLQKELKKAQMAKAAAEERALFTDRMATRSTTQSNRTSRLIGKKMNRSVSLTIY
# AI-2 QS modul – Vibrio harveyi AI-2 quorum sensing modulation | 0.4% of 300,000 active | Vibrio harveyi JMH597 AI-2 luminescence/OD600 ratio, 9 h; stronger effect = lower value; strain lacks LuxN and CqsS sensors; 0 = neutral-control median | activity change, % at 7.5 µM; in the data active = activity change below about -75%, passing the limit was not always enough; inconclusive = no clear call, values can overlap the other calls;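 note: luminescence divided by OD600 gain over 9 h not by final OD600 alone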
# RanGTP-Imp inh – disruptors of Ran-importin-beta complex formation – biochemical, FRET, CFP-Ran, YFP-importin-beta, homogeneous, primary screen; cell-free CFP-Ran/YFP-importin-beta FRET ratio; inhibition, % (no concentration beside the values); 1.1% of 300,000 active; AID 2216;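 active = more than half of the replicate wells show a fall in the fluorescence ratio signal beyond about 16%, limit read from the data, passing the limit was not always enough; inconclusive = exactly half of the replicate wells pass the set limit; inactive = fewer than half of replicates pass the limit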;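 note: 0% = DMSO wells and 100% = Ran loaded with GDP instead of GTP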
# KLK7 zymogen act – proKLK7 (human) activation, primary screen; P49862; purified proKLK7, EDANS-DABCYL substrate fluorescence; 100% is mature enzyme control, 0% vehicle; activation, % at 7 µM; 0.9% of 370,000 active;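 active = activation above the mean of all tested compounds plus 3 SD, computed per campaign excluding outliers beyond control limits, cut at about 13% in these data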
# Active calls of the source: *; ? = inconclusive; / = no result given. An excerpt weighted towards active compounds, which were near 2.9% of everything screened.
SMILES,Runt-CBFb FRET,Runt-SMMHC FRET,Wee1 stabilizer,AI-2 QS modul,RanGTP-Imp inh,KLK7 zymogen act
CCn1c(SCC(=O)NC(=O)NCc2ccco2)nc2sc(C)c(C)c2c1=O,26,14,9.8*,18,1,0
Cc1ccc(NC(=O)c2ccc(-n3cncn3)c([N+](=O)[O-])c2)cc1,-1,-2,-1,-7,26*,0
CCOc1ccc(-n2c(=O)c3c(C)c(C(=O)N(C)C)sc3n(CC(=O)Nc3ccccc3F)c2=O)cc1,-6,0,-1,1,19*,0
COc1ccc(NS(=O)(=O)c2ccc3oc(=O)c4[nH]c(=O)c(=O)n(C)c4c3c2)cc1,/,/,/,10,-2,-4
CCCn1nc(NC(=O)c2ccco2)c2cc3cc(C)ccc3nc21,49,82*,-1,14,79*,-6
Cc1ccc(C(O)(C(=O)NNc2ccc3ccccc3n2)c2ccc(C)cc2)cc1,2,4,-2,37,2,2
CC(C)NC(=S)n1cc(C(=O)c2cc(Cl)cc(Cl)c2O)cn1,/,/,/,40,21*,0
Brc1cc2ccccc2[n+](Cc2ccccc2)c1,/,/,/,12,-8,0
CCCc1cc2c(=O)c(-c3cscn3)c(C(=O)OCC)oc2cc1O,0,-3,1,3,?,1
Cc1cccn2c(=O)c3cc(C(=O)NCCCOC(C)C)sc3nc12,/,/,/,14,-1,2
Cc1nn(-c2ccccc2)c2sc(C(=O)NNC(=O)COc3ccccc3)cc12,121*,128,0,14,1,0
CC(C)Cn1nc(NC(=O)c2ccco2)c2cc3ccccc3nc21,30,75,0,13,51*,2
COc1cc(C=C(c2nc3ccccc3s2)c2nc3ccccc3s2)cc(OC)c1O,26,2,1,19,36*,-2
Cc1ccc(S(=O)(=O)N2CCC(C(=O)N3CCCCCCC3)CC2)cc1C,/,/,/,/,/,-1
COc1cccc(CNC(=O)c2cc(COc3c(F)cccc3F)on2)c1,-3,1,9.8*,-12,-2,0
O=C(NCCc1ccccc1)c1ccncc1,-1,-1,11*,28,-1,/
O=c1[nH]c2c(s1)C(c1ccccc1)C1C3CCC(C3)C1S2 (configuration not stated),4,11,-1,43,26*,1
ClC(Cl)c1nnc(-c2ccccc2)c(-c2c[nH]c3ccccc23)n1,-1,-5,4,-77*,?,0
Cn1c(NC(=O)/C=C/c2ccccc2)cc(=O)n(C)c1=O,-1,1,8.9*,24,2,0
COc1ccc(-c2nnc(SCC(=O)Nc3ccc(C)cc3)n2C)cc1,-1,5,9.8*,12,0,0
c1ccc2c(Nc3nncs3)c3ccccc3nc2c1,9,17,2,22,59*,1
CCOC(=O)N1CCN(C(=O)c2ccc3c(SCC(=O)O)c4c(nc3c2)CCCC4)CC1,2,2,0,29,0,/
CCN(CC)CCN1C(=O)C(O)=C(C(=O)c2cccs2)C1c1ccccn1 (configuration not stated),5,-2,0,1,68*,0
COC(=O)C1=C(C)NC2=C(C(=O)CC(C)(C)C2)C1c1cccc(C)n1 (configuration not stated),35,87*,0,21,9,8
COc1cc(C2C(C#N)=C(N)OC3=C2C(=O)CCC3)c([N+](=O)[O-])cc1OC (configuration not stated),-14,-56,-1,-1,-4,25*
SMILES,Runt-CBFb FRET,Runt-SMMHC FRET,Wee1 stabilizer,AI-2 QS modul,RanGTP-Imp inh,KLK7 zymogen act
CN(Cc1ccc(F)cc1)S(=O)(=O)c1nnc(NC(=O)c2ccccc2)s1,/,/,/,7,2,0
COc1cc(Cn2c(N)c(C#N)c3nc4ccccc4nc32)cc(OC)c1,72*,113*,1,14,38*,-50
Cc1ccc(NC(=O)C2CCCN2C(=O)OC(C)(C)C)cc1C (configuration not stated),0,0,10*,16,?,0
COc1cccc(C(=O)N2CCC2(C)C(=O)O)c1 (configuration not stated),/,/,/,/,/,0
O=C(NCCc1cccnc1)c1cc(COc2ccc(F)cc2F)on1,/,/,/,-76*,-1,1
CCCCCCCCN1C(=O)[C@@H](CC(=O)N2CCN(C(=O)c3ccco3)CC2)C[C@@]2(C(=O)OC)C1=C[C@H](C(C)C)O[C@@H]2C1CC1,/,/,/,/,/,1
Clc1ccc(-c2ccn[nH]2)cc1,0,-4,-1,21,-1,0
CC(C)c1nnc(NC(=O)CCC(=O)NCC2CCCO2)s1 (configuration not stated),0,-3,-1,23,-4,0
Oc1ccccc1OCc1nc2ccccc2s1,0,-2,-1,-55,-3,-1
C=CCOC(=O)C1=C(C)N=c2sc(=C3C(=O)N(CC(=O)O)c4ccccc43)c(=O)n2C1c1ccc(OC)cc1 (configuration not stated),/,/,/,/,/,-1
COCCn1c(N)c(C(=O)NCc2cccs2)c2nc3ccccc3nc21,14,70*,-1,-2,84*,-56
CC(=O)N/C(=C\c1ccccc1)C(=O)OCC(=O)NC1CCS(=O)(=O)C1 (configuration not stated),/,/,/,/,/,0
COc1ccc(S(=O)(=O)N(C)c2ccc(C(=O)Nc3c(C)n(C)n(-c4ccccc4)c3=O)cc2)cc1,/,/,/,4,4,0
O=C(Nc1ccccc1)Nc1csc2ccccc12,4,2,10*,19,0,0
COc1cc(-c2ccc3cc(OC)c(OC)c(OC)c3c2)cc(OC)c1OC,/,/,/,/,/,-6
Cc1cccc(NC(=O)C(=O)NCC2CCCO2)c1 (configuration not stated),0,0,8.8*,29,1,0
Nc1nonc1-n1nnc(C(=O)N/N=C/c2cccnc2)c1-c1cccs1,/,/,/,4,0,0
Cc1ccc(C(=O)N2CCN(c3ccccc3F)CC2)cc1NC1=NC2CS(=O)(=O)CC2S1 (configuration not stated),/,/,/,31,4,0
[O-][n+]1c2ccccc2c2n1CCN1CCOC21c1ccc(Cl)cc1 (configuration not stated),/,/,/,/,/,2
CNC(=S)Nc1cc(OC)c(NC(=O)c2ccco2)cc1OC,2,-2,9.9*,7,2,0
COc1cc(-c2cc3nc4ccccc4n3c(N)c2C#N)cc(OC)c1OC,7,15,-2,-2,25*,-124
CC(C)Oc1ccc(-c2nn(-c3ccccc3)cc2/C=c2\sc3ncnn3c2=O)cc1,-95,-285,10*,/,/,/
CCCCOc1ccc(C2OC34CCCCC3C(C#N)(C#N)C2(C#N)C(=N)O4)cc1 (configuration not stated),25,13,-4,14,-2,/
